The values below come from ChEMBL document CHEMBL3992510, “Urea Derivatives of 2-Aryl-benzothiazol-5-amines: A New Class of Potential Drugs for Human African Trypanosomiasis” (J Med Chem, 2017).

The nature of series [1]: Stability in mouse liver microsomes assessed as compound remaining at 1.5 uM in presence of NADPH measured after 60 mins by liquid chromatography/tandem mass spectrometric analysis. It counts as ADME, microsome. To be noted: read-out: Stability. The gist of the method:
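Pooled liver microsomes (0.5 mg/mL) are preincubated 5 min at 37 °C in 0.16 M KH2PO4 with 1 mM NADPH, then test compound is added at 1.5 μM. Aliquots are quenched with 4 volumes of acetonitrile at 0, 5, 10, 15, 30 and 60 min and analyzed by LC-MS/MS. Percent remaining at 5 or 60 min is given when t1/2 is outside the 5–60 min range. Controls: testosterone, dextromethorphan.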

Series [2] can be described thus: AUC (0 to infinity) in mouse at 50 mg/kg, po administered as single dose via gavage as 7% Tween 80/3% EtOH/5% DMSO formulation by liquid chromatography/tandem mass spectrometric analysis. It is filed as ADME, organism-based. To be noted: in vivo. The arrangement: dose 50 mg/kg, route oral, time infinity. The gist of the method:
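Single oral gavage dose of 50 mg/kg to groups of three mice, vehicle as in the line. Tail blood of 40 μL is taken into heparinized capillaries at time points out to as much as 32 h. It is spotted on dried-blood cards and quantified by LC-MS/MS. Values are means ± SEM of three mice.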

A short description of series [3]: Drug level in mouse brain at 50 mg/kg, po administered as single dose via gavage measured at 8 hrs post dose by liquid chromatography/tandem mass spectrometric analysis. To be noted: read-out: Drug uptake. It counts as ADME, organism-based. An outline of the steps: (§1)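 Single 50 mg/kg oral dose in DMSO (5%), Tween 80 (7%), EtOH (3%) in 0.9% saline; groups of three mice killed at 1, 4, 8 and 24 h. Plasma separated by brief centrifugation; brain homogenised in acetonitrile; both assayed by LC-MS/MS, brain values corrected for 3% v/w blood content. Mean ± SEM of 3 mice; plasma LLQ 0.010 μM.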

The nature of series [4]: Drug level in mouse brain at 5 mg/kg, ip administered as single dose measured at 1 hr post dose by liquid chromatography/tandem mass spectrometric analysis. It counts as ADME, organism-based. To be noted: read-out: Drug uptake. An outline of the steps:
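Single ip dose of 5 mg/kg in 5% DMSO/7% Tween 80/3% EtOH in 0.9% saline, three mice per compound (six for one compound). At 1 h, plasma is separated by centrifugation and brain homogenized in acetonitrile. Both are quantified by LC-MS/MS, with brain corrected for 3% v/w blood. Brain/plasma ratio is reported as mean ± SEM.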

Series [5] in a line: Cytotoxicity against human CRL8155 cells assessed as growth inhibition after 48 hrs by Alamar blue assay. It is filed as cell-based. The settings on record: Homo sapiens, CRL8155, 48 h. The gist of the method: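 CRL-8155 lymphoblasts or HepG2 hepatocellular carcinoma cells are exposed 48 h to serial compound dilutions in quadruplicate. Growth is read with Alamar Blue, and 50% and 90% inhibitory concentrations come from nonlinear regression. Quinacrine is the control.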

Series [6] relates to Trypanosoma brucei rhodesiense. As to the kind of experiment: Antiparasitic activity against Trypanosoma brucei rhodesiense STIB900 infected in Swiss-Webster mouse assessed as reduction in parasitemia at 50 mg/kg, po bid administered via gavage from day 2 to 5 post infection measured on day 60 by microscopic method. It is filed as functional, organism-based. An outline of the steps: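 Female Swiss-Webster (ND4 outbred) mice, 6–8 weeks old, five per group, are infected on day 0 with 1 × 10^4 parasites. Dosing is 50 mg/kg by oral gavage every 12 h on days 2–5 (eight doses) in 200 μL of 5% DMSO/7% Tween 80/3% EtOH in 0.9% saline. Tail blood is examined microscopically for 60 days, and mice become parasitemic are euthanized. Three mice are sampled before dose 7 and at 1 and 6 h after for plasma levels.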

A short description of series [7]: Drug level in mouse plasma at 50 mg/kg, po administered as single dose via gavage measured at 24 hrs post dose by liquid chromatography/tandem mass spectrometric analysis. It counts as ADME, organism-based. The gist of the method: as §1
For series [8], the system named is Trypanosoma brucei brucei. As to the kind of experiment: Anti-parasitic activity against Trypanosoma brucei brucei TREU667 infected in mouse assessed as reduction in parasitemia at 50 mg/kg, bid administered via oral gavage on day 21 to 30 post infection measured on day 180 by microscopic method. It counts as functional, organism-based. The gist of the method: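 Groups of five mice are infected on day 0 with 1 × 10^4 parasites to give a chronic infection. From day 21, mice receive 50 mg/kg orally b.i.d. for 10 days (20 doses) in 200 μL of 60% Phosal 53 MCT/30% PEG400/10% EtOH; a vehicle-only group runs alongside. Tail blood slides are examined microscopically until 180 days postinfection. Three mice are sampled before dose 15 and at 1 and 6 h after.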

The nature of series [9]: Drug level in Swiss-Webster mouse plasma infected with Trypanosoma brucei rhodesiense STIB900 at 50 mg/kg, po bid administered via gavage for 4 days starting from 2 days post infection measured at 1 hr post last dose. It is filed as ADME, organism-based. An outline of the steps:
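Female Swiss-Webster mice (ND4 outbred, 6−8 weeks), groups of five, infected day 0 with 1 × 10^4 T. b. rhodesiense STIB900; 50 mg/kg oral gavage every 12 h days 2−5 (eight doses) in 200 μL DMSO 5%, Tween 80 7%, EtOH 3% in 0.9% saline. Tail blood from 3 mice before dose 7, then 1 and 6 h post-dose, spotted on cards, LC-MS/MS.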

Series [10] deals with Trypanosoma brucei brucei. As to the kind of experiment: Antitrypanosomal activity against Trypanosoma brucei brucei BF427 assessed as growth inhibition measured after 48 hrs by Alamar blue assay. The settings on record: BF427, 48 h. It is filed as functional. An outline of the steps: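 Bloodstream-form parasites in HMI-9 medium are exposed to serial compound dilutions in triplicate. Viability is read with Alamar Blue at 48 h. EC50 and EC90 come from nonlinear regression. Pentamidine isethionate is the control.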

The source made the active and inactive calls. No cut-off for these calls is given here. Where only a bound is given, the exact number is not on record here.

Regarding `O=C(Nc1ccc2sc(-c3ccc(F)c(F)c3)nc2c1)N1CC[C@H](F)C1`, the remaining at 1 h, 1.5 µM in series [1] was 73%. In series [2], the AUC(0-inf) lay within 220 to 221 µM·h. The concentration at 8 h in series [3] turned out to be 48.1 µM. Besides, the figures for the concentration at 1 h in series [4] and in series [9] were 9.07 µM and 18.6 µM, respectively. Also, the figures for the EC50 in series [5] and in series [10] were more than 50000 nM and 34.8 nM, respectively. Besides, the result in series [6] and in [8] was Active. The molecule further came in with a concentration at 24 h in series [7] of 0.01 µM. For the same molecule, the EC90 in series [10] was determined as 54.8 nM.
